Test results published in ChEMBL document CHEMBL3877295, “Discovery of novel 3-hydroxypicolinamides as selective inhibitors of HIV-1 integrase-LEDGF/p75 interaction” (Eur J Med Chem, 2017).
pEC50, pIC50: −log10 of the molar value.

How the values were obtained:
[1] = Inhibition of HIV1 His6-tagged integrase/FLAG-tagged LEDGF/p75 protein-protein interaction expressed in Escherichia coli BL21(DE3) preincubated with integrase for 30 mins followed by LEDGF/p75 addition measured after 60 mins by AlphaScreen assay
In short: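 His6-integrase (300 nM final) preincubated with compound […] for 30 min at 4 °C. FLAG-LEDGF/p75 (300 nM final) added for 60 min at 4 °C. Ni-chelate donor and anti-FLAG acceptor beads (20 µg/mL each) added for 1 h at 30 °C, then acceptor emission read.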

[2] = Inhibition of HIV1 recombinant GST/His-tagged integrase strand transfer activity expressed in Escherichia coli BL21(DE3) using 5'-end 32P labeled linear 21-mer substrate preincubated for 30 mins followed by substrate addition measured after 1 hr by PAGE analysis; set-up: species or system Human immunodeficiency virus 1
In short: (§1)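 Recombinant wild-type integrase (200 nM final) preincubated with inhibitor in 50 mM NaCl, 1 mM HEPES pH 7.5, 10% glycerol, 7.5 mM MnCl2, 0.1 mg/mL BSA. Substrate: 21-mer top strand 5'-labelled with [γ-32P]ATP by T4 polynucleotide kinase, kinase heat-killed at 95 °C for 15 min, annealed to 1.5-fold molar excess bottom strand, and spin-column cleaned.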

[3] = Inhibition of HIV1 recombinant GST/His-tagged integrase 3'-processing activity expressed in Escherichia coli BL21(DE3) assessed as reduction in 19-mer product using 5'-end 32P labeled linear 21-mer substrate preincubated for 30 mins followed by substrate addition measured after 1 hr by PAGE analysis; set-up: species or system Human immunodeficiency virus 1; in short: as §1
[4] = test system: Human immunodeficiency virus 1; test: Antiviral activity against HIV1 3B infected in human MT4 cells assessed as reduction in virus-induced cytopathic effect by MTT assay; type: functional, cell-based; conditions: Human immunodeficiency virus 1, 3B
[5] = Cytotoxicity against human MT4 cells assessed as reduction in cell viability after 72 hrs by MTT assay; type: toxicity, cell-based
[6] = Therapeutic Index, ratio of CC50 for human MT4 cells to EC50 for HIV1 3B infected in human MT4 cells; type: cell-based; conditions: read-out: Ratio CC50/EC50
[7] = Cytotoxicity against human C8166 cells assessed as reduction in cell viability after 72 hrs by MTT assay; type: toxicity, cell-based
[8] = Therapeutic Index, ratio of CC50 for human C8166 cells to EC50 for HIV1 3B infected in human C8166 cells; type: cell-based; conditions: read-out: Ratio CC50/EC50
[9] = test system: Human immunodeficiency virus 1; test: Antiviral activity against HIV1 3B infected in human C8166 cells assessed as reduction in virus-induced cytopathic effect by MTT assay; type: functional, cell-based; conditions: Human immunodeficiency virus 1, 3B
[10] = Inhibition of HIV1 GST-tagged integrase and His6-tagged integrase mutant dimerization expressed in Escherichia coli BL21(DE3) after overnight incubation by AlphaScreen assay; set-up: species or system Human immunodeficiency virus 1

| Compound | pIC50 [1] | pIC50 [2] | pIC50 [3] | pEC50 [4] | CC50 at 72 h [5] | selectivity ratio [6] | CC50 at 72 h [7] | selectivity ratio [8] | pEC50 [9] | pIC50 [10] |
| --- | --- | --- | --- | --- | --- | --- | --- | --- | --- | --- |
| Nc1cccc(C(=O)NCc2ccco2)c1O | 4.29 | < 4.00 | – | – | – | – | – | – | – | – |
| O=c1oc2cccnc2c(=O)n1Cc1ccc(F)cc1 | < 4.70 | < 4.70 | < 4.70 | 4.13 | 311 µM | 4.3 | – | – | – | – |
| O=C(Nc1ccc(F)cc1)c1ncccc1O | 5.10 | < 4.70 | < 4.70 | – | – | – | > 860 µM | > 45 | 4.71 | – |
| O=C(NCc1ccco1)c1cccnc1O | < 4.00 | – | – | – | – | – | – | – | – | – |
| O=C(NCc1cccs1)c1ncccc1O | 5.12 | < 4.70 | < 4.70 | – | – | – | 218 µM | 2.9 | 4.12 | 5.10 |
| COc1cccnc1C(=O)NCc1ccc(F)cc1 | < 4.70 | < 4.70 | < 4.70 | – | – | – | – | – | – | – |
| COc1cc(CNC(=O)c2ncccc2O)cc(OC)c1OC | 5.60 | < 4.70 | < 4.70 | – | – | – | > 500 µM | > 9 | 4.23 | 5.01 |
| O=C(NCc1ccc(F)cc1)c1ccccn1 | < 4.70 | < 4.70 | < 4.70 | – | – | – | – | – | – | – |
| CC(C)CN(Cc1ccc(F)cc1)C(=O)c1ncccc1O | < 4.70 | < 4.70 | < 4.70 | 3.57 | 247 µM | < 1 | – | – | – | – |
| O=C(NCc1ccc2[nH]ccc2c1)c1ncccc1O | 5.34 | < 4.70 | < 4.70 | – | – | – | 138 µM | 2 | 4.15 | 5.10 |
| O=C(NCc1ccc(F)cc1)c1cccc(O)n1 | < 4.70 | < 4.70 | < 4.70 | – | – | – | – | – | – | – |
| C=C(C)CN(Cc1ccc(F)cc1)C(=O)c1ncccc1O | < 4.70 | < 4.70 | < 4.70 | 3.55 | 272 µM | < 1 | – | – | – | – |
| O=C(NCc1ccc(F)cc1)c1cc(O)ccn1 | < 4.70 | < 4.70 | < 4.70 | – | – | – | – | – | – | – |
| CCCCNC(=O)c1ncccc1O | < 4.70 | < 4.70 | < 4.70 | – | – | – | > 1000 µM | – | < 3.30 | – |
| O=c1oc2cccnc2c(=O)n1Cc1cccs1 | < 4.70 | < 4.70 | < 4.70 | 4.16 | 363 µM | 5.2 | – | – | – | – |
| O=C(NCc1ccc(F)c(Cl)c1)c1ncccc1O | 5.38 | < 4.70 | < 4.70 | – | – | – | 310 µM | 16 | 4.72 | – |
| O=C(NCc1ccc(F)cc1)c1ncccc1F | < 4.70 | < 4.70 | < 4.70 | – | – | – | – | – | – | – |
| O=C(NCc1ccc(F)cc1)c1ncccc1O | 5.07 | < 4.70 | < 4.70 | – | – | – | 114 µM | 1.5 | 4.11 | 5.21 |
| CC(C)CCN(Cc1ccc(F)cc1)C(=O)c1ncccc1O | < 4.70 | < 4.70 | < 4.70 | 4.16 | 268 µM | 3.9 | – | – | – | – |
| O=C(NCC1CCCCC1)c1ncccc1O | 4.72 | < 4.70 | < 4.70 | – | – | – | 137 µM | 2.1 | 4.18 | – |
| O=C(NCc1ccco1)c1ncccc1O | 5.62 | < 4.70 | < 4.70 | – | – | – | 575 µM | 2.1 | 3.57 | 5.00 |
| O=C(NCc1ccc([N+](=O)[O-])cc1)c1ncccc1O | 5.40 | < 4.70 | < 4.70 | – | – | – | 127 µM | 4.8 | 4.58 | – |
| CCCCN(Cc1ccc(F)cc1)C(=O)c1ncccc1O | 4.92 | < 4.70 | < 4.70 | < 3.48 | > 660 µM | – | – | – | – | 4.85 |
| Nc1ccc(CNC(=O)c2ncccc2O)cc1 | 5.77 | < 4.70 | < 4.70 | – | – | – | > 596 µM | > 2.3 | 3.59 | 5.40 |
| O=C(NCc1ccc(C(F)(F)F)cc1)c1ncccc1O | < 4.70 | < 4.70 | < 4.70 | – | – | – | 31.4 µM | < 1 | 4.36 | – |
| O=C(NCc1cccc2ccccc12)c1ncccc1O | < 4.70 | < 4.70 | < 4.70 | – | – | – | 88.8 µM | 1.5 | 4.24 | – |
| O=C(NCc1ccc(F)cc1)c1ccc(O)cn1 | < 4.70 | < 4.70 | < 4.70 | – | – | – | – | – | – | – |
| O=C(NCc1ccc(F)cc1)c1nc(N2CCCCS2(=O)=O)c2cccnc2c1O | – | 9.10 | 8.27 | – | – | – | 123 µM | 52800 | 8.63 | – |
